Measured values from ChEMBL document CHEMBL5532760, “Synergy between the clavanins as a weapon against multidrug-resistant Enterobacter cloacae” (2024).
≈ marks a conversion by molar mass, not a printed value. Where “and” joins values, the source holds several entries; their conditions need not be identical. Equal entries are not always repeated. Where a SMILES comes first, the peptide text is derived from it. [ ]: non-standard residue; d: D form. Dopa = N[C@@H](Cc1ccc(O)c(O)c1)C(=O)O

Key:
[1] = test system: Enterobacter cloacae; assay: Antibacterial activity against Enterobacter cloacae 0136 at pH 5.5 incubated for 18 to 20 hrs by broth microdilution method; format: functional; settings: time 18-20 hrs
In short: (§1)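 E. cloacae AR#0136 grown at 37 °C with shaking at 234 rpm to mid-log (OD600 0.4–0.6) in MHB. For pH 5.5 the medium was adjusted with 0.1 M HCl before autoclaving; the pH 7.4 medium was not adjusted. Peptides were twofold serially diluted; final inoculum 5×10^5 CFU/mL; 37 °C for 18–20 h. MIC taken as the lowest concentration with no visible growth.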

[2] = test system: Enterobacter cloacae; assay: Antibacterial activity against Enterobacter cloacae 0136 at pH 7.4 incubated for 18 to 20 hrs by broth microdilution method; format: functional; settings: time 18-20 hrs; in short: as §1

Row | MIC [1] | MIC [2] | Molecule
1 | 46 µg/mL (≈ 17.1 µM) | > 128 µM and 372 µg/mL | CC[C@H](C)[C@H](NC(=O)[C@H](CCCCN)NC(=O)CNC(=O)[C@H](CC(C)C)NC(=O)[C@H](CC(C)C)NC(=O)[C@H](Cc1cnc[nH]1)NC(=O)[C@H](Cc1ccccc1)NC(=O)[C@@H](N)C(C)C)C(=O)N[C@H](C(=O)N[C@@H](Cc1cnc[nH]1)C(=O)N[C@@H](Cc1cnc[nH]1)C(=O)N[C@H](C(=O)NCC(=O)N[C@@H](CC(N)=O)C(=O)N[C@@H](Cc1ccccc1)C(=O)N[C@H](C(=O)N[C@@H](Cc1ccc(O)c(O)c1)C(=O)NCC(=O)N[C@@H](Cc1ccccc1)C(=O)N[C@@H](CO)C(=O)N[C@@H](Cc1cnc[nH]1)C(=O)N[C@H](C(=O)N[C@@H](Cc1ccccc1)C(=O)O)C(C)C)C(C)C)C(C)C)[C@@H](C)CC
2 | > 128 µM and 341 µg/mL | > 128 µM and 341 µg/mL | H-VFQFLGKIIHHVGNFVHGFSHVF-NH2
3 | 4 µM and 4.9 µg/mL | 4 µM and 4.9 µg/mL | H-GIGKFLHSAKKFGKAFVGEIMNS-NH2
4 | 11 µg/mL | 348 µg/mL | H-FLRFIGSVIHGIGHLVHHIGVAL-NH2
5 | 8 µM and 23 µg/mL | > 128 µM and 371 µg/mL | CC[C@H](C)[C@H](NC(=O)[C@H](CCCNC(=N)N)NC(=O)CNC(=O)[C@H](CC(C)C)NC(=O)[C@H](CC(C)C)NC(=O)[C@H](CCCCN)NC(=O)[C@H](Cc1ccccc1)NC(=O)[C@H](C)N)C(=O)N[C@H](C(=O)N[C@@H](Cc1cnc[nH]1)C(=O)N[C@@H](Cc1cnc[nH]1)C(=O)N[C@H](C(=O)NCC(=O)N[C@@H](CC(N)=O)C(=O)N[C@@H](Cc1ccccc1)C(=O)N[C@H](C(=O)N[C@@H](Cc1ccc(O)c(O)c1)C(=O)NCC(=O)N[C@@H](Cc1ccccc1)C(=O)N[C@@H](CO)C(=O)N[C@@H](Cc1cnc[nH]1)C(=O)N[C@H](C(=O)N[C@@H](Cc1ccccc1)C(=O)O)C(C)C)C(C)C)C(C)C)[C@@H](C)CC (H-AFKLLGRIIHHVGNFV[Dopa]GFSHVF-OH)

Row | Molecule | MIC [1] | MIC [2]
6 | H-VFQFLGRIIHHVGNFVHGFSHVF-NH2 | 128 µM and 344 µg/mL | > 128 µM and 344 µg/mL
7 | H-LFKLLGKIIHHVGNFVHGFSHVF-NH2 | 8 µM and 23 µg/mL | > 128 µM and 368 µg/mL
